This note sets out measurements from ChEMBL document CHEMBL4616672, “Inhibiting Matrix Metalloproteinase-2 Activation by Perturbing Protein-Protein Interactions Using a Cyclic Peptide” (J Med Chem, 2020).

Structures are written as SMILES. Active and inactive are the calls of the source. *1 amine or outer side, *2 acyl side, *3 side chain or, on linkers, in order; H or OH if unused. Where a SMILES comes first, the peptide text is derived from it. Bridges are numbered along the chain shown (N, C = ends). Triazole bridges read from a SMILES are 1,4-linked. [ ]: non-standard residue; d: D form. The star is where a group is joined. RhodamineB = CCN(CC)c1ccc2c(-c3ccccc3C(=O)*)c3ccc(=[N+](CC)CC)cc-3oc2c1; Lys(N3) = [N-]=[N+]=NCCCC[C@H](N)C(=O)O; X1 = O=C([C@H](Cc1c[nH]nn1)N[*:1])[*:2]; NMeGABA = CN(CCCC(=O)[*:2])[*:1]; Pra = C#CC[C@H](N)C(=O)O

Assay [1] concerns the target T1, 72 kDa type IV collagenase (Homo sapiens, UniProt P08253). Put plainly: Binding affinity to N-terminal (His6)-MBP tagged full-length human proMMP2 expressed in Escherichia coli BL21(DE3) RIL assessed as reduction in Rhod-cy(WPHPY binding incubated for 30 mins by fluorescence polarization assay. The essentials: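 Competitive fluorescence polarization in PBS. Recombinant tag-free full-length proMMP2 (TEV-cleaved after nickel purification, then ion-exchange and size exclusion) and Rhod-cy(WPHPY) each held at 100 nM, with unlabeled ligand titrated. Read as FP. Triplicate individually prepared samples averaged, reported as mean ± SD. Each experiment repeated at least three times on different days.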
On the technique in general: In fluorescence polarisation assays a small probe gives low polarisation when free and higher when bound to something large.

The target in assay [2] is Matrix metalloproteinase-9 (Homo sapiens) (UniProt P14780). The assay can be described thus: Inhibition of proMMP9 activation in human WM115 cells assessed as reduction in MMP9 activity at 0.1 nM to 1 uM incubated for 24 hrs using enzyme-specific fluorogenic substrate by fluorescence based assay. In kind it is cell-based. The method in brief:
(§1)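 WM115 cells grown to 80% confluency, then cultured 24 h in serum-free medium containing compound (no-compound control). Medium concentrated and BCA-normalized. 10 μg protein in TNC buffer (pH 7.5) with MMP2- or MMP9-specific fluorogenic substrate (3 μM), incubated 20 min at 37 °C, fluorescence read at Ex 325/Em 393 nm. Triplicates, three repeats.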

The target of assay [3] is T1, 72 kDa type IV collagenase. Put plainly: Inhibition of proMMP2 activation in human WM115 cells assessed as reduction in MMP2 activity at 0.1 nM to 1 uM incubated for 24 hrs by gelatin zymography. In kind it is cell-based. The method in brief: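 WM115 cells (600k per well) seeded 8 h in full medium, then 24 h at 37 °C in serum-free medium with compound. Medium concentrated and normalized to 10 μg/mL protein. Run on 7.5% gelatin gel, washed in Triton X-100 buffer, incubated 20 h at 37 °C in CaCl2/ZnCl2 buffer, then Coomassie stained. Three independent experiments.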

Assay [4] deals with T1, 72 kDa type IV collagenase. Put plainly: Binding affinity to of proMMP2 in human WM115 cells assessed as reduction in cell membrane association of proMMP at 10 nM incubated for 15 hrs by immunofluorescence based confocal microscopy. The essentials: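 WM115 cells in full medium exposed to 10 nM for 15 h, fixed in 4% paraformaldehyde without permeabilization and blocked in 5% goat serum. Stained overnight at 4 °C with anti-MMP2 (1:500), then Alexa Fluor 594 anti-rabbit (1:2000). Confocal imaging; single-cell intensity quantified over thirty cells per image. Three repeats.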

Assay [5] has as its system Matrix metalloproteinase-2 (Homo sapiens). The assay can be described thus: Inhibition of proMMP2 activation in human WM115 cells assessed as decrease in cell invasion at 1 nM to 1 uM incubated for 24 hrs by transwell cell invasion assay.
The target in assay [6] is T1, 72 kDa type IV collagenase. The assay can be described thus: Inhibition of proMMP2 activation in human WM115 cells assessed as reduction in MMP2 activity at 0.1 nM to 1 uM incubated for 24 hrs using enzyme-specific fluorogenic substrate by fluorescence based assay. In kind it is cell-based. The method in brief: as §1
Assay [7] has as its target T1, 72 kDa type IV collagenase. The assay can be described thus: Inhibition of MMP2 in human WM115 cells at 0.1 nM to 1 uM incubated for 5 mins using MMP2-specific fluorogenic substrate by fluorescence based assay. In kind it is cell-based. The method in brief: (§2)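 WM115 serum-free 24 h conditioned medium, concentrated and normalized by BCA. 10 μg protein in TNC buffer (50 mM Tris, 0.15 M NaCl, 10 mM CaCl2, pH 7.5) with compound in PBS, equilibrated 5 min at 37 °C. MMP2-specific fluorogenic substrate (3 μM) added, 20 min at 37 °C, read at Ex 325/Em 393 nm. For the TIMP2 condition, recombinant TIMP2 (10 μL of 1 μg/μL) added to all mixtures. Triplicates, three repeats.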

Assay [8] concerns the target T1, 72 kDa type IV collagenase. The assay can be described thus: Binding affinity to catalytic domain of proMMP2 in human WM115 cells assessed as reduction in TIMP2-mediated inhibition of MMP2 enzyme activity at 0.1 nM to 1 uM incubated for 5 mins using MMP2-specific fluorogenic substrate by fluorescence based assay. In kind it is cell-based. The method in brief:
as §2

Assay [9] relates to Matrix metalloproteinase-2 (Homo sapiens). The assay can be described thus: Inhibition of proMMP2 activation in human WM115 cells assessed as decrease in cell numbers in wound region at 1 nM to 1 uM incubated for 24 hrs by wound-healing scratch assay.
Assay [10] deals with T1, 72 kDa type IV collagenase. Put plainly: Inhibition of proMMP2 activation in human WM115 cells assessed as reduction in MMP2 protein expression incubated for 24 hrs by Western blot analysis. In kind it is cell-based. The method in brief: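 WM115 cells treated 24 h in serum-free medium with compound (PBS control). Conditioned medium immunoblotted for MMP2 with HRP secondary and chemiluminescent detection. Three independent blots, each with medium from a fresh cell batch.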
For orientation: A western blot detects proteins with antibodies after separation by electrophoresis.

The target of assay [11] is T1, 72 kDa type IV collagenase. The assay can be described thus: Binding affinity to hemopexin domain of proMMP2 in human WM115 cells assessed as inhibition of TIMP2-MMP2 interaction using surface immobilized recombinant TIMP incubated for 1 hr by ELISA based competitive binding assay. In kind it is cell-based. The method in brief:
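His-tagged recombinant TIMP2 (9 pmol/well) captured on Ni-coated wells, blocked with His6 peptide. WM115 serum-free 24 h conditioned medium, concentrated (10 kDa cutoff), mixed with compound in PBS (PBS control) and incubated 1 h at room temperature with shaking. Bound MMP2 detected with anti-MMP2 rabbit mAb, HRP secondary and chemiluminescence. Triplicates averaged, experiment repeated three times.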
On the technique in general: An ELISA detects its analyte on a solid surface through an enzyme-linked reagent.

In assay [12] the target is T1, 72 kDa type IV collagenase. The assay can be described thus: Binding affinity to […] expressed in Escherichia coli BL21(DE3) RIL incubated for 30 mins by fluorescence polarization assay.

T1 sequence (P08253 whole entry): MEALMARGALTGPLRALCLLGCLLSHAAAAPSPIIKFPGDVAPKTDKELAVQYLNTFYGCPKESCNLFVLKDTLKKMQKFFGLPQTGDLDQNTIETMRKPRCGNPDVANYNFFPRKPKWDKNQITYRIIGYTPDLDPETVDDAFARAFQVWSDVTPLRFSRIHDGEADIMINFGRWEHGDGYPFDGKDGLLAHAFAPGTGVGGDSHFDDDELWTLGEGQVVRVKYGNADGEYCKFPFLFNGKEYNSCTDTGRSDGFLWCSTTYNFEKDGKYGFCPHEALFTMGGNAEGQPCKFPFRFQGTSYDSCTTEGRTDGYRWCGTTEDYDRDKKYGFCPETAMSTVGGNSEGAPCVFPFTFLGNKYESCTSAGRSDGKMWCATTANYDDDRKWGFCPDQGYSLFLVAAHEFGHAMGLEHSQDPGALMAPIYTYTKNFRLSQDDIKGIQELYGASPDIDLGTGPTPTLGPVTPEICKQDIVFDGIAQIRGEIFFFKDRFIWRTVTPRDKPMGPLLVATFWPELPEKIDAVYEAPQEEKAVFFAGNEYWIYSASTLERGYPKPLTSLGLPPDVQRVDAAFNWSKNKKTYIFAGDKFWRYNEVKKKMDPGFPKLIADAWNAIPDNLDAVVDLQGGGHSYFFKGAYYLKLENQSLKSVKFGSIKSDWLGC
Matrix metalloproteinase-9 (Homo sapiens), sequence (P14780 whole entry): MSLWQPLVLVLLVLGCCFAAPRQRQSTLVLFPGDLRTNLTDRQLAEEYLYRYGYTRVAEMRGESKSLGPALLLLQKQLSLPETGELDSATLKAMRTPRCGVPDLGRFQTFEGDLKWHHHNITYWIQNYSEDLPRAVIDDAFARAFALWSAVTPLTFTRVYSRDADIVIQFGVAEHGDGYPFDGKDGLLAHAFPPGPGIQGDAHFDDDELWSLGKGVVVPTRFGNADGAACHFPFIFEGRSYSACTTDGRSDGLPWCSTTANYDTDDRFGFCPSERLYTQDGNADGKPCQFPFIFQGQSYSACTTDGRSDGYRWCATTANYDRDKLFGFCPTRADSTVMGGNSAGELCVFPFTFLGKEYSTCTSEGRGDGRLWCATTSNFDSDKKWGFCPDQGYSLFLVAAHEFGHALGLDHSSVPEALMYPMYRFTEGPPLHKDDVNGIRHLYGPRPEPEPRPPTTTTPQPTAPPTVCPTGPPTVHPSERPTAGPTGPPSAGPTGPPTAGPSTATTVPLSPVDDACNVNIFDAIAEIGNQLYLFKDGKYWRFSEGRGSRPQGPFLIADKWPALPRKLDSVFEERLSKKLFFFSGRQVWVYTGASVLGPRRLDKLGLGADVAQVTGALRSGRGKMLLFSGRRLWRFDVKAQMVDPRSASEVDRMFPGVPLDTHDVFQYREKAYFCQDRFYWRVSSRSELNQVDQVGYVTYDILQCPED

Consider `C[C@@H]1NC(=O)[C@@H](N)Cc2cn(nn2)CCCC[C@@H](C(N)=O)NC(=O)[C@H](Cc2ccc(O)cc2)NC(=O)[C@@H]2CCCN2C(=O)[C@H](Cc2c[nH]cn2)NC(=O)[C@@H]2CCCN2C1=O` (H-[Pra]APHPY[Lys(N3)]-NH2; triazole 1-7), for which the result in [1] was Active.

`C[C@@H]1NC(=O)[C@H](Cc2c[nH]c3ccccc23)NC(=O)[C@@H](N)Cc2cn(nn2)CCCC[C@@H](C(N)=O)NC(=O)[C@H](Cc2ccc(O)cc2)NC(=O)[C@@H]2CCCN2C(=O)[C@H](Cc2c[nH]cn2)NC1=O` (H-[Pra]WAHPY[Lys(N3)]-NH2; triazole 1-7): in assay [1], the result was Active.

Turning to `C[C@@H]1NC(=O)[C@@H]2CCCN2C(=O)[C@H](Cc2c[nH]c3ccccc23)NC(=O)[C@@H](N)Cc2cn(nn2)CCCC[C@@H](C(N)=O)NC(=O)[C@H](Cc2ccc(O)cc2)NC(=O)[C@@H]2CCCN2C1=O` (H-[Pra]WPAPY[Lys(N3)]-NH2; triazole 1-7), the result in assay [1] was Active.

Turning to `C[C@@H]1NC(=O)[C@H](Cc2c[nH]cn2)NC(=O)[C@@H]2CCCN2C(=O)[C@H](Cc2c[nH]c3ccccc23)NC(=O)[C@@H](N)Cc2cn(nn2)CCCC[C@@H](C(N)=O)NC(=O)[C@H](Cc2ccc(O)cc2)NC1=O` (H-[Pra]WPHAY[Lys(N3)]-NH2; triazole 1-7), the outcome in assay [1] was Active.

In the case of `C[C@@H]1NC(=O)[C@@H]2CCCN2C(=O)[C@H](Cc2c[nH]cn2)NC(=O)[C@@H]2CCCN2C(=O)[C@H](Cc2c[nH]c3ccccc23)NC(=O)[C@@H](N)Cc2cn(nn2)CCCC[C@@H](C(N)=O)NC1=O` (H-[Pra]WPHPA[Lys(N3)]-NH2; triazole 1-7), the outcome in assay [1] was Active.

In the case of `NC(=O)[C@@H]1CCCCn2cc(nn2)C[C@H](N)C(=O)N[C@@H](Cc2c[nH]c3ccccc23)C(=O)N2CCC[C@H]2C(=O)N[C@@H](Cc2c[nH]cn2)C(=O)N2CCC[C@H]2C(=O)N[C@@H](Cc2ccc(O)cc2)C(=O)N1` (H-[Pra]WPHPY[Lys(N3)]-NH2; triazole 1-7), the inhibition entry in assay [2] and in assay [7] was “inactive” in each case. Also, the inhibition entry in assay [3] and in [10] was “Dose-dependent effect” each time. For the same compound, the result in assay [4] and in [11] was Active. Moreover, the inhibition entry in assay [5], in assay [6] and in [9] was “Active” each time. The outcome in [8] was inactive.

Take `NCCCC[C@H](NC(=O)[C@H](Cc1ccc(O)cc1)NC(=O)[C@@H]1CCCN1C(=O)[C@H](Cc1c[nH]cn1)NC(=O)[C@@H]1CCCN1C(=O)[C@H](Cc1c[nH]c2ccccc12)NC(=O)[C@@H](N)Cc1c[nH]nn1)C(N)=O` (H-[X1]WPHPYK-NH2): in [6], the inhibition entry was “inactive”.

Take `CCN(CC)c1ccc2c(-c3ccccc3C(=O)N(C)CCCC(=O)N[C@H]3Cc4cn(nn4)CCCC[C@@H](C(N)=O)NC(=O)[C@H](Cc4ccc(O)cc4)NC(=O)[C@@H]4CCCN4C(=O)[C@H](Cc4c[nH]cn4)NC(=O)[C@@H]4CCCN4C(=O)[C@H](Cc4c[nH]c5ccccc45)NC3=O)c3ccc(=[N+](CC)CC)cc-3oc2c1` (RhodamineB-[NMeGABA][Pra]WPHPY[Lys(N3)]-NH2; triazole 2-8): in assay [1], the outcome was Active. This compound came in with a Kd in [12] of 280 nM.

For orientation: Kd means a measure of binding affinity in units of concentration.
